From PMC4869561 (Inflammatory Bowel Diseases, 2016)
Values after ≈ are worked out from the molar mass of the structure shown. “Also recorded” adds a separate entry of the source. Where two headings read alike, the source gives them in different places.

What was measured:
[1] = test system: myofibroblasts isolated from inflamed UC mucosa; assay: TNF-α-stimulated IL-6 and IL-8 release by UC myofibroblasts; type: cell-based, human; details: for maximum inhibition (efficacy) of IL-6 release / maximum inhibition (efficacy) of IL-8 release: UC myofibroblasts, TNF-α-stimulated, 0.01-10 μg/mL; for IC50: 24 h
Outline: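 Myofibroblasts grown from explants of inflamed resected UC mucosa in DMEM with 20% FBS and antibiotics, passaged with trypsin-EDTA and used at passage ≥4. Seeded at 5 × 10^4/well and cultured overnight. Stimulated with TNF-α 20 ng/mL plus DMSO 0.5% v/v or test compound (0.000001–1 or 0.01–10 μg/mL). After 24 h, IL-6 and IL-8 measured by ELISA as percent inhibition versus TNF-α + DMSO; at least 3 independent experiments.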

HT29 cells = assay: IL-1β-stimulated IL-8 production by HT29 cells; type: cell-based, human; details: for maximum inhibition of IL-8 secretion, compound alone: IL-1β-stimulated HT29, 0.1-1000 ng/mL, maximum at 1000 ng/mL; for inhibitory effect on IL-8 secretion at 100 ng/mL: IL-1β-stimulated HT29, compound alone
[2] = test system: anti-CD3/anti-CD28-stimulated PBMCs; assay: CD3/CD28 stimulation of PBMCs, IL-2 and IFN-γ release; type: cell-based, human; details: for efficacy of inhibition of IFN-γ release / efficacy of inhibition of IL-2 release: anti-CD3/anti-CD28-stimulated PBMCs
[3] = test system: LPS-stimulated primary human macrophages; assay: LPS activation of monocyte-derived macrophages, IL-8 and TNF-α release; type: cell-based; details: for inhibition of IL-8 release / inhibition of TNF-α release: LPS-stimulated macrophages, up to maximum tested 250 ng/mL; for inhibition: Homo sapiens, Macrophage
Outline: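 CD14+ cells taken from human PBMCs by magnetic positive selection. Differentiated 12–14 days in RPMI with 10% FBS and GM-CSF 100 ng/mL. Plated at 2 × 10^5 cells/mL and equilibrated for 2 h. Pretreated 2 h with test compound or DMSO 0.5% v/v, then stimulated with LPS 10 ng/mL for 24 h. Supernatant IL-8 and TNF-α measured by ELISA.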

LPS-stimulated PBMCs = assay: LPS stimulation of PBMCs, IL-8 release; type: cell-based, human; details: for inhibition: Homo sapiens, PBMC, read-out: maximum inhibition of IL-8 release
Outline: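 Healthy-donor PBMCs (Lymphoprep) at 1 × 10^6 cells/mL in RPMI 1640 with 10% heat-inactivated FBS and 25 mM HEPES. Preincubated 2 h at 37°C, 5% CO2 with test compound 0.1–1000 ng/mL or DMSO 0.5% v/v. LPS 1 ng/mL then added for 24 h. Supernatant IL-8 measured by ELISA. At least 3 independent experiments.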

[4] = test system: inflamed colonic biopsies from patients with UC; assay: Organ culture of inflamed colonic UC biopsies, cytokine release; type: cell-based, human; details: 24 h; for inhibition at 1 µg/mL: Homo sapiens
Outline: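 Inflamed colonic UC biopsies cultured one per well in serum-free HL-1 medium with penicillin/streptomycin at 37°C, 5% CO2. Treated with DMSO 0.5% v/v, test compounds at 1 μg/mL, the three selective inhibitors combined, or one compound at 0.001–1 μg/mL. After 24 h, supernatant IL-1β, IL-6 and IL-8 measured by ELISA. Results given as mean percent inhibition versus DMSO; at least 3 independent experiments.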

[5] = test system: patients with active Crohn's disease; details: cited from earlier work
[6] = Propidium iodide flow cytometry cell viability assay; type: cell-based; details: concentrations tested in the cellular assays, data not shown
[7] = test system: mouse acetic acid-induced colitis; details: mouse acetic acid-induced colitis model; cited from earlier work
[8] = test system: rheumatoid arthritis patients; details: phase III trial; cited from earlier work
patients with UC = details: oral, clinical trial; cited from earlier work
[9] = Homo sapiens, read-out: IL-6 (IC50 Value)
[10] = Homo sapiens, read-out: IL-8 (IC50 Value)
[11] = read-out: inhibition of IL-1β release
[12] = read-out: inhibition of IL-6 release
[13] = read-out: inhibition of IL-8 release
[14] = read-out: inhibition of TNF-α release

Compound | maximum inhibition (efficacy) of IL-6 release [1] | maximum inhibition (efficacy) of IL-8 release [1] | maximum inhibition of IL-8 secretion, compound alone (HT29 cells) | inhibitory effect on IL-8 secretion at 100 ng/mL (HT29 cells) | efficacy of inhibition of IFN-γ release [2] | efficacy of inhibition of IL-2 release [2] | inhibition of IL-8 release [3] | inhibition of TNF-α release [3] | IC50 [1, 9] [µg/mL] | IC50 [1, 10] [µg/mL] | inhibition at 1 µg/mL [4, 11] [%] | inhibition at 1 µg/mL [4, 12] [%] | inhibition at 1 µg/mL [4, 13] [%] | inhibition [3, 13] [%] | inhibition [3, 14] [%] | inhibition (LPS-stimulated PBMCs) [%] | other results
COc1ccc(-c2cc3nccn3c(Nc3ncccc3C(N)=O)n2)cc1OC [BAY-61-3606] | over 90% | over 90% | 17% | Neither dasatinib nor BAY-61-3606 had any significant inhibitory effect | maximal efficacy | weaker inhibition | less than 50% | less than 50% |  |  |  |  |  |  |  |  | efficacy of inhibition of IFN-γ release ([2]; listed as BAY61-3606): weaker inhibition; potency weaker than TOP1210, IFN-γ release ([2]; ratio of IC50 values): 120 fold; potency weaker than TOP1210, IL-8 release (LPS-stimulated PBMCs; LPS-stimulated PBMCs, ratio of IC50 values): ~300 fold; maximum inhibition of IL-8 release (LPS-stimulated PBMCs; LPS-stimulated PBMCs, up to maximum tested 1 μg/mL): 83%
Cc1ccc(-n2nc(C(C)(C)C)cc2NC(=O)Nc2ccc(OCCN3CCOCC3)c3ccccc23)cc1 [BIRB-796] | 70% | 70% |  |  | inactive; also recorded: little-to-no effect | little-to-no effect |  |  | > 1 | > 1 | 50 to 65 | 50 to 65 | 50 to 65 | < 50 | < 50 | < 50 | serum C-reactive protein ([5]; after 1 week): dose-dependent decrease; clinical efficacy endpoints compared to placebo ([5]; any time point): no clinical efficacy endpoints were reached
Cc1nc(Nc2ncc(C(=O)Nc3c(C)cccc3Cl)s2)cc(N2CCN(CCO)CC2)n1 [Dasatinib] |  |  |  | Neither dasatinib nor BAY-61-3606 had any significant inhibitory effect |  |  |  |  | > 1 | > 1 |  |  |  | < 50 | 87 | < 50 | inhibition at 10 µg/mL ([1]; Homo sapiens, read-out: inhibition of IL-8 release): ~70%; inhibition of IL-1β release ([4]; inflamed UC biopsies, 1 μg/mL): did not have any significant effect; inhibition of IL-6 release ([4]; inflamed UC biopsies, 1 μg/mL): did not have any significant effect; inhibition of IL-8 release ([4]; inflamed UC biopsies, 1 μg/mL): did not have any significant effect
C#Cc1cc(Nc2nccc(Oc3ccc(NC(=O)Nc4cc(C(C)(C)C)nn4-c4ccc(C)cc4)c4ccccc34)n2)cc(C(=O)NCCOCCOCCOC)c1 [TOP1210, 3-((4-((4-(3-(3-(tert-butyl)-1-(p-tolyl)-1H-pyrazol-5-yl)ureido)naphthalen-1 yl)oxy)pyrimidin-2-yl)amino)-5-ethynyl-N-(2-(2-(2-methoxyethoxy)ethoxy)ethyl)benzamide] |  |  | maximal efficacy |  | maximal inhibition |  | maximal inhibition | maximal inhibition | 0.0022 (≈ 0.00276 µM) | 0.0021 (≈ 0.00264 µM) | 80 to 90 | 80 to 90 | 80 to 90 |  |  | 100 | cell viability (propidium iodide, flow cytometry) [6]: not to effect cell viability; potency weaker than dasatinib, IL-2 release ([2]; ratio vs dasatinib): approximately 15 fold; potency weaker as inhibitor of IL-2 release compared with IFN-γ release ([2]; same compound, IL-2 vs IFN-γ): 18 fold
COc1cc(Nc2ncc(F)c(Nc3ccc4c(n3)N(COP(=O)(O)O)C(=O)C(C)(C)O4)n2)cc(OC)c1OC [fostamatinib] |  |  |  |  |  |  |  |  |  |  |  |  |  |  |  |  | mucosal damage [7]: decrease mucosal damage; efficacy in rheumatoid arthritis [8]: limited efficacy
C[C@@H]1CCN(C(=O)CC#N)C[C@@H]1N(C)c1ncnc2[nH]ccc12 [tofacitinib] |  |  |  |  |  |  |  |  |  |  |  |  |  |  |  |  | efficacy in UC (patients with UC): effective
